# M1 PAM = human CHRM1 positive allosteric modulation; P11229; CHO-K1 hM1, Fluo-8 calcium fluorescence, ACh EC20; 0% = ACh EC20, 100% = maximal ACh; activation, % at 3 µM; 0.088% of 360,000 active; AID 588819; in the data active = activation above about 19%, passing the limit was not always enough
# Target sequence (P11229 whole entry, looked up): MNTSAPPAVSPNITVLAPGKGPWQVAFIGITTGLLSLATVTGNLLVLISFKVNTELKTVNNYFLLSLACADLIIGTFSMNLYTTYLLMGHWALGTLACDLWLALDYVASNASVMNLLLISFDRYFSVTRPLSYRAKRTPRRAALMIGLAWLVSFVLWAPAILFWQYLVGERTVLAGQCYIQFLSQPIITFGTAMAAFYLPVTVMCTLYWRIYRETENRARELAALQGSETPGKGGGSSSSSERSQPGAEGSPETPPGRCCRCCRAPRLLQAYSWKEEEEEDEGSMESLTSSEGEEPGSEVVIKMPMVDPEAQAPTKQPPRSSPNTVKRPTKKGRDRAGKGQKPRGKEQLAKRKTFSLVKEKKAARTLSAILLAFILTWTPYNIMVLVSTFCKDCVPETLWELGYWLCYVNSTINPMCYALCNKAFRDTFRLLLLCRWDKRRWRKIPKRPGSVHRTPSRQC
# M5 ag = CHRM5 agonism in calcium assay. CHO-K1 hM5 cells, Fluo-8 calcium fluorescence; 0% DMSO wells, 100% maximal acetylcholine response. 0.19% of 360,000 active. activation, % at 3 µM;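 active = activation above the run's mean over test compounds plus 3 SD, cut at about 23% in these data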;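 also: signal is peak over basal fluorescence ratio across the kinetic read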
# M5 antag = blocks acetylcholine activation of human M5 receptor | P08912 | 0.59% of 360,000 active | inhibition, % at 3 µM | CHO-hM5 cells, Fluo-8 calcium fluorescence, ACh EC80;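 active = inhibition above a per-plate cutoff, the mean of that plate's test compounds plus 3 SD, cut at about 27% in these data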
# M1 antag = antagonists of human M1 muscarinic receptor; CHO-K1 hM1, Fluo-8 calcium fluorescence, ACh EC80 antagonist; 1.3% of 360,000 active; inhibition, % at 3 µM; P11229;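 active = percent inhibition above its own plate's cutoff, namely the mean of that plate's compound wells plus 3 SD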;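 also: peak over basal fluorescence ratio during 140 s after agonist addition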
# M1 ag = agonists of human M1 muscarinic receptor; 0.33% of 360,000 active; CHO-K1 hM1, Fluo-8 calcium fluorescence, agonist mode; 0% DMSO, 100% acetylcholine EC100; P11229; activation, % at 3 µM;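 active = activation above the run's mean compound activation plus 3 SD, cut at about 16% in these data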;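 also: peak over basal fluorescence ratio within a 140 s kinetic read after compound addition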
# M5 PAM = CHRM5 positive allosteric modulation. CHO-K1 hM5, Fluo-8 calcium, ACh EC20 PAM; 0% = ACh EC20, 100% = ACh EC100. activation, % at 3 µM. 0.3% of 360,000 active. AID 624038;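 active = activation above the run cutoff, the mean activation of all test compounds plus 3 SD, cut at about 18% in these data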
#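 System: CHO-K1 cell line with stable human muscarinic M5 receptor expression | Also added: EC20 acetylcholine as agonist stimulus | Compound: One concentration, 3 µM final (nominal) | Timing: Fluo-8 loading 80 min at 37 °C plus 30 min room temperature | Measured by: Fluo-8 calcium dye fluorescence, kinetic read | Read-out basis: % activation, ACh-normalized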
# A number is an active result; i = inactive. Shown are actives, neighbours in structure and some others; about 2.2% of the full set was active somewhere.
SMILES,M1 PAM,M5 ag,M5 antag,M1 antag,M1 ag,M5 PAM
COc1ccccc1CN(C)C[C@H]1OCc2cnnn2CCCC(=O)N([C@@H](C)CO)C[C@@H]1C,i,i,i,102,i,i
C[C@H](CO)N1C[C@H](C)[C@@H](CN(C)S(=O)(=O)c2cccs2)Oc2ccc(NC(=O)NC3CCCCC3)cc2C1=O,i,i,i,44.3,i,i
C=CCNC(=O)N1C2=NC(C(=O)OC)=C(C(=O)OC)[C@@H]3N(Cc4ccccc4)c4ccccc4[C@]23C[C@H]1C(=O)OC,i,i,i,i,i,i
O=C(NC(=S)N1CCCCC1CO)c1cccs1 (configuration not stated),i,i,i,i,i,24.3
CCOc1cc(/C=N/NC(=O)Cc2ccc(C(F)(F)F)cc2[N+](=O)[O-])c(Br)cc1OC,i,i,i,i,i,21.9
CC(=O)N(C)C[C@@H]1Oc2ncc(C#Cc3ccc(F)cc3)cc2C(=O)N([C@@H](C)CO)C[C@H]1C,i,i,i,i,i,i
CC(C)C(C(=O)Nc1ccccc1F)N1C(=O)c2ccccc2C1=O (configuration not stated),i,i,i,i,i,20
Cc1ccc(C(C(=O)NCCc2ccccc2)N(C(=O)c2csnn2)C2CC2)cc1 (configuration not stated),i,i,i,i,i,i
Cc1ccc(C(=O)NNC(=O)c2cc(C)nc3ccccc23)cc1,i,i,i,i,i,i
COc1ccc(CNC[C@@H](CCCCN(C)Cc2ccc(OC)cc2)N2C[C@H](c3ccccc3)N(CCc3ccc(Cl)c(Cl)c3)C(=O)C2=O)cc1,i,i,i,i,21,i
CN(C)c1ccc(C(=O)OCC(=O)NC2CCCCC2)cc1,i,i,i,i,i,34.9
Cc1ccc(S(=O)(=O)N2CCOCC2)cc1NC(=O)COC(=O)CSc1ccc(Br)cc1C,i,i,i,i,i,i
O=C(c1cc(-c2cccs2)nc2ccccc12)N1CCN(c2ccccc2O)CC1,i,i,i,32,i,i
O=C(CCc1nc2ccccc2c(=O)[nH]1)Nc1nnc(SCc2ccccc2F)s1,i,i,i,49,i,i
COc1ccc(CCNc2ncnc3[nH]ncc23)cc1OC,i,i,i,i,i,i
CCOc1cc(C=O)cc(Br)c1OCC(N)=O,i,i,i,i,i,i
Cc1nc2c(OCc3ccc(Cl)cc3)cccn2c1N(C)C(=O)CCC1CCCC1,i,i,i,i,i,i
O=[N+]([O-])c1ccc(NC(=S)NCCc2ccc(Cl)cc2)cc1,i,i,27,35,i,i
CSc1ccccc1C(=O)NCc1ccc(C)cc1,i,i,i,i,i,i
Cc1nnc(SCC(=O)Nc2ccc(S(=O)(=O)N3CCCC3)cc2)n1N,i,i,i,54,i,i
O=C(NCCCN1CCCC1)c1ccc2c(c1)N(Cc1ccccc1F)C(=O)c1ccccc1S2=O (configuration not stated),i,i,i,33,i,i
CCNc1nc(CN2CCCCC2)nc2scc(-c3ccccc3)c12,i,i,i,65,i,i
CC(=O)N1N=C(c2ccc(Cl)cc2)CC1c1ccc([N+](=O)[O-])cc1 (configuration not stated),i,i,i,i,i,i
C[C@@H]1CCCCO[C@H](CN(C)C(=O)Cc2ccccc2)[C@@H](C)CN([C@H](C)CO)C(=O)c2cc(NC(=O)Nc3ccccc3)ccc2O1,i,i,i,i,i,i
Cc1nc2c(OCc3ccc(C(F)(F)F)cc3)cccn2c1N(C)C(=O)CCC1CCCC1,i,i,i,i,i,i
SMILES,M1 PAM,M5 ag,M5 antag,M1 antag,M1 ag,M5 PAM
Cc1ccc(C(C)(O)CS(=O)(=O)Cc2ccccc2Cl)cc1 (configuration not stated),i,i,i,i,i,i
O=C(/C(=C/c1ccc(Cl)cc1)c1nc2ccccc2[nH]1)c1cccs1,i,i,i,94,i,i
CC(=O)COc1cccc2ccc(/C=C/c3ccc(Br)s3)nc12,i,i,i,i,i,22.7
Cc1cccc(Cc2c(C)nc3nc(SCC(=O)O)nn3c2C)c1,i,i,i,i,i,i
CC(=NNC(=O)c1ccncc1)c1ccccc1O,i,i,i,i,i,i
Cc1ccccc1-n1c(SCC(=O)N2CCCC2)nnc1-c1ccccn1,22,i,i,i,i,19
Fc1cccc(Cc2c(-c3ccco3)nc3c(Cl)cc(C(F)(F)F)cn23)c1,i,i,i,i,i,i
CCOc1cc(C(=O)NCCCn2ccnc2)cc(OCC)c1OCC,i,i,i,i,i,i
CCN(CC)CC#CC(OC)(c1ccccc1)c1ccccc1,i,i,95.5,100.1,i,i
Cc1nn(C(=O)CCCn2cc([N+](=O)[O-])cn2)c(C)c1Cl,i,i,i,i,i,i
CCC1CCCCN1CCNC(=O)C1CCN(S(=O)(=O)c2cccc3nsnc23)CC1 (configuration not stated),i,i,i,52,i,i
Cc1c(C(c2cc3c(cc2Br)OCO3)c2c(C)n(C)n(-c3ccccc3)c2=O)c(=O)n(-c2ccccc2)n1C,i,i,i,39,i,i
CN1CCN(c2ncnc3scc(-c4ccccc4Cl)c23)CC1,i,i,30,i,i,i
Cc1cc(=O)n2c3ccccc3n(CC(O)CN3CCN(Cc4ccccc4)CC3)c2c1C#N (configuration not stated),i,i,i,45.3,i,i
O=C(c1ccc([N+](=O)[O-])o1)N(Cc1nnc(-c2ccccc2Cl)o1)C1CC1,i,i,i,27.1,i,i
Cc1ccc(NC(=O)C2(c3ccccc3)CCOCC2)cc1,i,i,i,i,i,i
CN(CC(=O)Nc1ccc(Cl)c(C(F)(F)F)c1)CC(=O)NC1CCCCC1,i,i,i,26.1,i,i
CCCn1c(SC(C)C(=O)NC2CCCC(C)C2C)n[nH]c1=O (configuration not stated),i,i,i,i,i,i
O=C(NCC(c1ccco1)N1CCCC1)c1ccc(Cl)cc1 (configuration not stated),i,i,i,i,i,i
Cc1ccc(/C=C/C(=O)CCC(=O)O)cc1,i,i,i,i,i,i
O=C(O)c1cc2c(N3CCC(Cc4ccccc4)CC3)ncnc2s1,i,i,i,i,i,i
NC(=O)N1CCN(CCCN2c3ccccc3Sc3cc(Cl)ccc32)CC1,i,i,i,i,i,i
Cc1cc(C)cc(NC(=O)COc2coc(CN3CCc4ccccc4C3)cc2=O)c1,i,i,i,i,i,i
CCC1(CC)NC(=O)N(CC(=O)N2CCc3ccccc32)C1=O,i,i,i,i,i,20
Cc1ccccc1OCCC(=O)Nc1cc(S(=O)(=O)N2CCCCC2)ccc1N1CCN(C)CC1,i,i,i,i,34,i
CNC(=O)C(=O)NCCc1ccc(Cl)cc1,21,i,i,i,i,i
CC1CCN(CCOCCOc2ccc(Br)cc2Cl)CC1,i,i,i,45.2,i,i
CCOc1cc(/C=N/NC(=O)c2cccnc2)ccc1OC(=O)c1ccco1,i,i,i,i,i,i

# Assay outcomes as filed in PubChem BioAssay.
